Reference: ChEMBL document CHEMBL2321652, “Design and synthesis of HIV-1 protease inhibitors for a long-acting injectable drug application” (Bioorg Med Chem Lett, 2013)

What was measured:
[1] = Bioavailability in rat at 50 mg/mL formulated with 25 mg/mL of poloxamer 338 and sucrose in water administered intramuscularly measured after 1 month; assay type: ADME, organism-based; conditions: in vivo, im
How it was run: (§1)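 Nanosuspension depot given by a single intramuscular injection in rats. Blood is sampled at regular intervals over two months. Absolute bioavailability is assessed after 1 month of sampling as ((AUC_IM × dose_IV)/(AUC_IV × dose_IM)) × 100, relative to intravenous dosing.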

[2] = system: Human immunodeficiency virus 1; assay: Selectivity ratio of EC50 for Human immunodeficiency virus 1 3B clinical isolate harboring L10I/M46I/I64V/I84V/L90M/I93L protease mutant to EC50 for wild type Human immunodeficiency virus 1 3B; assay type: functional
[3] = Aqueous solubility of the compound in crystalline polymorphic form; assay type: physicochemical
[4] = Drug metabolism in human liver microsomes at 1 uM after 15 mins; assay type: ADME, Microsome; conditions: read-out: Drug metabolism
How it was run: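 Human liver microsome incubation at 37 °C for 15 min with compound at 1 µM; turnover expressed as percent of compound metabolized.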

[5] = system: Human immunodeficiency virus 1; assay: Antiviral activity against Human immunodeficiency virus 1 3B clinical isolate harboring L10I/M46I/I64V/I84V/L90M/I93L protease mutant infected in human MT4 cells assessed as inhibition of viral replication; assay type: functional, organism-based
How it was run: (§2)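 Inhibition of replication in MT4 cells infected with protease-mutant HIV-1 clinical isolates, reported as EC50. Each assay run in quadruplicate. Values are averages of at least two independent experiments, typically three to four. Cytotoxicity (CC50) was measured in parallel in MT4 cells.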

[6] = system: Human immunodeficiency virus 1; assay: Selectivity ratio of EC50 for Human immunodeficiency virus 1 3B clinical isolate harboring L10I/K20R/M36I/G48V/ I62V/A71V/V82A/I93L protease mutant to EC50 for wild type Human immunodeficiency virus 1 3B; assay type: functional
[7] = system: Human immunodeficiency virus 1; assay: Antiviral activity against Human immunodeficiency virus 1 3B clinical isolate harboring L10I/K20R/M36I/G48V/ I62V/A71V/V82A/I93L protease mutant infected in human MT4 cells assessed as inhibition of viral replication; assay type: functional, organism-based
How it was run: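 Each assay run in quadruplicate. Values are averages of at least two independent experiments, typically three to four. Cytotoxicity (CC50) was measured in parallel in MT4 cells.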

[8] = Bioavailability in rat at 50 mg/mL formulated with Vit-E TPGS, DSPG and sucrose in water administered intramuscularly measured after 1 month; assay type: ADME, organism-based; conditions: in vivo, im; how it was run: as §1
[9] = system: Human immunodeficiency virus 1; assay: Antiviral activity against Human immunodeficiency virus 1 3B clinical isolate harboring L10I/I13V/M46I/I50V/L63P/L76V protease mutant infected in human MT4 cells assessed as inhibition of viral replication; assay type: functional, organism-based; how it was run: as §2
[10] = Cytotoxicity against human MT4 cells; assay type: cell-based
[11] = system: Human immunodeficiency virus 1; assay: Selectivity ratio of EC50 for Human immunodeficiency virus 1 3B clinical isolate harboring L10I/I13V/M46I/I50V/L63P/L76V protease mutant to EC50 for wild type Human immunodeficiency virus 1 3B; assay type: functional
[12] = Bioavailability in rat at 100 mg/mL formulated with polysorbate 20 and NaCl in water administered intramuscularly measured after 1 month; assay type: ADME, organism-based; conditions: in vivo, im; how it was run: as §1
[13] = Plasma clearance in rat at 2 mg/kg, iv; assay type: ADME, organism-based; set-up: dose 2 mg/kg, route intravenous
How it was run: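 Single intravenous dose of 2 mg/kg in rats. The formulation is typically 1 mg/mL in PEG400/ethanol/saline (70/20/10). Clearance values are averages from two or three animals. High is >3 L/h/kg (>70% liver blood flow) and low is <1.3 L/h/kg (<30%).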

[14] = system: Human immunodeficiency virus 1; assay: Antiviral activity against wild type Human immunodeficiency virus 1 3B infected in human MT4 cells assessed as inhibition of viral replication in presence of 50% human serum
[15] = system: Human immunodeficiency virus 1; assay: Antiviral activity against wild type Human immunodeficiency virus 1 3B infected in human MT4 cells assessed as inhibition of viral replication; assay type: functional, organism-based
How it was run: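 EC50 values are averages of at least two independent experiments (typically three to four), each run in quadruplicate. For the serum-shifted line, the same antiviral assay includes 50% human serum, used as a functional measure of plasma protein binding.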

[16] = Bioavailability in rat at 100 mg/mL formulated with 25 mg/mL of polysorbate 20 and 9 mg/mL of NaCl in water administered intramuscularly measured after 1 month; assay type: ADME, organism-based; conditions: in vivo, im; how it was run: as §1
[17] = Bioavailability in rat at 50 mg/mL formulated with 12.5 mg/mL of poloxamer 338 and sucrose in water administered intramuscularly measured after 1 month; assay type: ADME, organism-based; conditions: in vivo, im; how it was run: as §1
[18] = Bioavailability in rat at 50 mg/mL formulated with Vit-E TPGS in water administered intramuscularly measured after 1 month; assay type: ADME, organism-based; conditions: in vivo, im; how it was run: as §1

SMILES: COC(=O)N[C@H](C(=O)N[C@@H](Cc1ccc(-c2ccc(N(C)C)nc2)cc1)[C@@H](O)C[C@@H](Cc1ccccc1F)C(=O)N[C@H]1c2cc(F)cc(Cl)c2OC[C@H]1O)C(C)(C)C
- bioavailability at 1 month [1]: 5%
- Ratio EC50 [2]: <1
- solubility [3]: < 100 µg/mL
- metabolised at 0.25 h, 1 µM [4]: 22%
- EC50 [5]: 1.3 nM
- Ratio EC50 [6]: <1
- EC50 [7]: 0.8 nM
- bioavailability at 1 month [8]: 12%
- EC50 [9]: 0.9 nM
- CC50 [10]: > 10000 nM
- Ratio EC50 [11]: <1
- bioavailability at 1 month [12]: 3%
- clearance [13]: 13.3 mL/min/kg
- EC50 [14]: 6 nM
- EC50 [15]: 1.7 nM

SMILES: COC(=O)N[C@H](C(=O)N[C@@H](Cc1ccc(-c2ccc(OC)nc2)cc1)[C@@H](O)C[C@@H](Cc1ccccc1F)C(=O)N[C@H]1[C@H](C)CCC[C@H]1O)C(C)(C)C
- Ratio EC50 [2]: <1
- solubility [3]: < 100 µg/mL
- metabolised at 0.25 h, 1 µM [4]: 99%
- Ratio EC50 [6]: <1
- EC50 [7]: 0.5 nM
- EC50 [9]: 0.3 nM
- CC50 [10]: > 10000 nM
- Ratio EC50 [11]: <1
- clearance [13]: 90 mL/min/kg
- EC50 [14]: 2 nM
- EC50 [15]: 0.8 nM
- bioavailability at 1 month [16]: > 100%

SMILES: COC(=O)N[C@H](C(=O)N[C@@H](Cc1ccc(-c2ccc(OC)nc2)cc1)[C@@H](O)C[C@@H](Cc1ccccc1F)C(=O)N[C@H]1c2ccsc2CC[C@H]1O)C(C)(C)C
- Ratio EC50 [2]: <1
- bioavailability at 1 month [17]: > 100%
- solubility [3]: < 100 µg/mL
- bioavailability at 1 month [18]: 100%
- metabolised at 0.25 h, 1 µM [4]: 91%
- EC50 [5]: 0.9 nM
- Ratio EC50 [6]: <1
- EC50 [7]: 0.4 nM
- EC50 [9]: 0.6 nM
- CC50 [10]: > 10000 nM
- Ratio EC50 [11]: <1
- clearance [13]: 80 mL/min/kg
- EC50 [14]: 3.7 nM
- EC50 [15]: 1.1 nM
